Source: ChEMBL document CHEMBL4393670 (J Med Chem, 2019)
The source made the active and inactive calls. The rule behind the calls is not given here. Residues, ends and D or L forms follow the SMILES beside them. *: point of attachment. Cbz = O=C(OCc1ccccc1)*; Boc = CC(C)(C)OC(=O)*; OBn = c1ccc(CO*)cc1; OtBu = CC(C)(C)O*

Experiments:
[1] = tested on: NCI-H23; experiment: Cytotoxicity against human NCI-H23 cells after 72 hrs by CellTiter 96 AQueous one solution cell proliferation assay; type: functional, cell-based; conditions: NCI-H23, 72 h
Outline: (§1)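 Cells in RPMI1640 with 10% FBS; H23 plated at 5000, H727, RPMI8226 and the Cfz-resistant subline at 10 000 cells/well. Resistant subline adapted to stepwise Cfz up to 80 nM over ~6 months, kept in 80 nM, then Cfz-free ~1 week before testing.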

[2] = tested on: NCI-H727; experiment: Cytotoxicity against human NCI-H727 cells after 72 hrs by CellTiter 96 AQueous one solution cell proliferation assay; type: functional, cell-based; conditions: NCI-H727, 72 h; outline: as §1
[3] = Cytotoxicity against human RPMI8226/Cfzr cells after 72 hrs by CellTiter 96 AQueous one solution cell proliferation assay; type: functional, cell-based; conditions: RPMI-8226, 72 h; outline: as §1
[4] = target: T1, Proteasome Macropain subunit MB1 (Homo sapiens, UniProt P28074); experiment: Inhibition of 20S proteasome beta5 subunit in human RPMI8226 cell lysate using Suc-LLVY-AMC as substrate pretreated for 1 hr followed by substrate addition and measured at 1 min interval by fluorescence assay; type: subcellular
T1 sequence (P28074 whole entry): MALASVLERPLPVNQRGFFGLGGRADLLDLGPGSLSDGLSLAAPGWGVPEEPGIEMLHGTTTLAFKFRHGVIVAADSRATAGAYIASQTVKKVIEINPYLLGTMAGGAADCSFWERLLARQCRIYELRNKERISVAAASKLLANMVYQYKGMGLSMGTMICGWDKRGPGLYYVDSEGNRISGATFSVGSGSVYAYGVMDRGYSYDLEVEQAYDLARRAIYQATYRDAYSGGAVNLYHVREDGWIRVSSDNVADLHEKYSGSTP

[5] = target: T2, Proteasome subunit beta type-9 (Homo sapiens, UniProt P28065); experiment: Inhibition of purified human 20S immunoproteasome beta1 subunit using Ac-Pro-Ala-Leu-AMC as substrate pretreated for 1 hr followed by substrate addition and measured at 1 min interval by fluorescence assay
T2 sequence (P28065 whole entry): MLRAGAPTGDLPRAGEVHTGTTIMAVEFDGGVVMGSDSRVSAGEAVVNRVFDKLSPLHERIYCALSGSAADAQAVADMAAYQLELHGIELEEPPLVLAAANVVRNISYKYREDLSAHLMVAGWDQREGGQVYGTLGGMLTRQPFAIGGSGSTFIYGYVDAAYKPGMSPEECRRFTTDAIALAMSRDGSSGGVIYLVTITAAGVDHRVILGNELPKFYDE

[6] = Selectivity ratio of IC50 for human NCI-H727 cells to IC50 for human NCI-H23 cells; type: functional
[7] = species: Homo sapiens; experiment: Cytotoxicity against human Btz-resistant multiple myeloma cells at 10 uM after 48 hrs by CellTiter Glo luminescent cell viability assay
[8] = tested on: RPMI-8226; experiment: Cytotoxicity against human RPMI8226 cells after 72 hrs by CellTiter 96 AQueous one solution cell proliferation assay; type: functional, cell-based; conditions: RPMI-8226, 72 h; outline: as §1
[9] = species: Homo sapiens; experiment: Cytotoxicity against human multiple myeloma cells at 10 uM after 48 hrs by CellTiter Glo luminescent cell viability assay
[10] = Selectivity ratio of IC50 for human RPMI8226/Cfzr cells to IC50 for human RPMI8226 cells; type: functional
[11] = Stability in Sprague-Dawley rat liver homogenate at 1 uM measured up to 20 mins by LC-MS/MS analysis
[12] = Half life in patient with relapsed and refractory multiple myeloma; type: ADME; conditions: human, in vivo
[13] = target: ATP-dependent translocase ABCB1 (Homo sapiens, UniProt P08183); experiment: Inhibition of P-gp in human RPMI8226/Cfzr cells assessed as potentiation of carfilzomib-induced cytotoxicity at 7.5 uM measured after 72 hrs by CellTiter 96 AQueous one solution cell proliferation assay; type: cell-based
[14] = Potency index, ratio of carfilzomib IC50 to test compound IC50 for human RPMI8226/Cfzr cells; type: functional
[15] = tested on: NCI-H727; experiment: Potency index, ratio of carfilzomib IC50 to test compound IC50 for human NCI-H727 cells; type: functional

Chain of ATP-dependent translocase ABCB1 (P08183 whole entry): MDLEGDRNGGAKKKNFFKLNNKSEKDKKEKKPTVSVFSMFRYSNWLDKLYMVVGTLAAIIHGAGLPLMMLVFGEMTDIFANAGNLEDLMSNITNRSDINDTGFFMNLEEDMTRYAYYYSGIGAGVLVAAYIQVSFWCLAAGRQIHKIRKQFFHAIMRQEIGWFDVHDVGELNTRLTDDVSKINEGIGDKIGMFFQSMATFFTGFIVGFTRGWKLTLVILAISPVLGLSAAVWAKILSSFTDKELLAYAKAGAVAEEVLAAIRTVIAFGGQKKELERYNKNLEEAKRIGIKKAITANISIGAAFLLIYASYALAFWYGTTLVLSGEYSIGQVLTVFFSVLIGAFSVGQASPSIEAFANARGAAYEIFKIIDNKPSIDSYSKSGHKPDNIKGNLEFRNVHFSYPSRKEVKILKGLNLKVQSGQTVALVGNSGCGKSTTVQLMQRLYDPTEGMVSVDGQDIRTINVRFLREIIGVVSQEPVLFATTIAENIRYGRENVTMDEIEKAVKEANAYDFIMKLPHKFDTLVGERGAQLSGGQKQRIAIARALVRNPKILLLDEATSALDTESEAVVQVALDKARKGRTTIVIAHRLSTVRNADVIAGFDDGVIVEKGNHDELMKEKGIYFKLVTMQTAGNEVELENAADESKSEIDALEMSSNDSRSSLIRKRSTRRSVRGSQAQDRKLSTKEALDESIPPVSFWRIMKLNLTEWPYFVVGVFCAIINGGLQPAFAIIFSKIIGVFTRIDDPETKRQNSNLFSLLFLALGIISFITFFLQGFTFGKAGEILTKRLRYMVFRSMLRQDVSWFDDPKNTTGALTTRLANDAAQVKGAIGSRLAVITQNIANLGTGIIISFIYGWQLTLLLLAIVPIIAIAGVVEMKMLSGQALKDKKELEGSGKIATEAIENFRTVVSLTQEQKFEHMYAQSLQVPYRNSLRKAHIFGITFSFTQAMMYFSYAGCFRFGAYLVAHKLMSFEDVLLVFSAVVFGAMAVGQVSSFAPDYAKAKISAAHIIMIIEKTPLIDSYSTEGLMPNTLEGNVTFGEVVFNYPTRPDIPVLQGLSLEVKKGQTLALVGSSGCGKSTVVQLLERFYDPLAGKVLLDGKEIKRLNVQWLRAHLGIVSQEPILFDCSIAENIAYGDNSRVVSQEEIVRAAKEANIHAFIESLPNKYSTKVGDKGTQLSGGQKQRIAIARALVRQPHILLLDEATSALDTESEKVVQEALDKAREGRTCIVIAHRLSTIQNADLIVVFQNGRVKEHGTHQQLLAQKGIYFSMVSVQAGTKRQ

Row | SMILES | IC50 [1] | IC50 [2] | IC50 [3] | IC50 [4] | Ratio IC50 [6] | other results
1 | CCCCCCC(=O)N[C@@H](C)C(=O)N[C@@H](CC(C)C)C(=O)[C@@]1(CO)CO1 | 580 nM | 690 nM | 310 nM | 1700 nM | – | IC50 [5]: 36 nM
2 | CC(C)C[C@H](NC(=O)[C@H](CCc1ccccc1)NC(=O)CN1CCOCC1)C(=O)N[C@@H](Cc1ccccc1)C(=O)N[C@@H](CC(C)C)C(=O)[C@@]1(COS(C)(=O)=O)CO1 | 311 nM | 834 nM | – | 8 nM | – | –
3 | CC(C)C[C@H](NC(=O)[C@H](Cc1ccccc1)NC(=O)c1cnccn1)B(O)O [BORTEZOMIB] | 10 nM | 25 nM | – | – | 2.5 | –
4 | CCCCCCC(=O)N[C@@H](C)C(=O)N[C@@H](CC(C)C)C(=O)[C@@]1(CO[Si](C)(C)C(C)(C)C)CO1 | 3370 nM | 5210 nM | 2140 to 3720 nM | > 10000 nM | 1.5 | Activity [7]: Active; IC50 [8]: 2140 nM; Activity [9]: Active; IC50 [5]: 140 nM; Ratio IC50 [10]: 1.7
5 | COC[C@]1(C(=O)[C@H](CC(C)C)NC(=O)[C@H](Cc2ccccc2)NC(=O)[C@H](CC(C)C)NC(=O)[C@H](CCc2ccccc2)NC(=O)CN2CCOCC2)CO1 | – | – | – | > 1000 nM | – | –
6 | CC(C)C[C@H](NC(=O)[C@H](CCc1ccccc1)NC(=O)CN1CCOCC1)C(=O)N[C@@H](Cc1ccccc1)C(=O)N[C@@H](CC(C)C)C(=O)[C@@]1(C)CO1 [CARFILZOMIB] | 18 to 18.3 nM | 610 to 611 nM | 269 to 270 nM | – | – | Stability [11]: Stable; half-life [12]: < 1 h; IC50 [8]: 7 nM
7 | CC(C)(C)OC(=O)N[C@@H](CC(=O)OCc1ccccc1)C(=O)N[C@@H](CCCCNC(=O)OCc1ccccc1)C(=O)OC(C)(C)C [REVERSIN 121] (Boc-Asp(OBn)-Lys(Cbz)-OtBu) | – | – | – | – | – | inhibition (INH) [13]: Active
8 | COCCOCOC[C@]1(C(=O)[C@H](CC(C)C)NC(=O)[C@H](Cc2ccccc2)NC(=O)[C@H](CC(C)C)NC(=O)[C@H](CCc2ccccc2)NC(=O)CN2CCOCC2)CO1 | – | – | – | > 1000 nM | – | –
9 | COCOC[C@]1(C(=O)[C@H](CC(C)C)NC(=O)[C@H](Cc2ccccc2)NC(=O)[C@H](CC(C)C)NC(=O)[C@H](CCc2ccccc2)NC(=O)CN2CCOCC2)CO1 | – | – | – | > 1000 nM | – | –
10 | CC[C@H](C)[C@H](NC(=O)[C@H]([C@@H](C)CC)N(C)C(C)=O)C(=O)N[C@H](C(=O)N[C@@H](CC(C)C)C(=O)[C@@]1(C)CO1)[C@@H](C)O [EPOXOMYCIN] | – | – | 541 nM | – | – | IC50 [8]: 11 nM; Ratio IC50 [10]: 49.2
11 | CCCCCCC(=O)N[C@@H](CO)C(=O)N[C@@H](CC(C)C)C(=O)[C@@]1(COCOCCOC)CO1 | 3400 nM | 4490 nM | 3410 nM | – | 1.3 | Activity [7]: Active; IC50 [8]: 2080 nM; Activity [9]: Active; Ratio IC50 [10]: 1.6
12 | CC(C)C[C@H](NC(=O)[C@H](CCc1ccccc1)NC(=O)CN1CCOCC1)C(=O)N[C@@H](Cc1ccccc1)C(=O)N[C@@H](CC(C)C)C(=O)[C@@]1(CO)CO1 | 29.4 nM | 61 nM | 106 nM | 2.1 nM | – | Ratio IC50 [14]: 3; Stability [11]: Stable; Ratio IC50 [15]: 10; IC50 [5]: 743 nM
13 | CC(C)C[C@H](NC(=O)[C@H](CCc1ccccc1)NC(=O)CN1CCOCC1)C(=O)N[C@@H](Cc1ccccc1)C(=O)N[C@@H](CC(C)C)C(=O)[C@@]1(CO[Si](c2ccccc2)(c2ccccc2)C(C)(C)C)CO1 | > 10000 nM | > 10000 nM | – | 112 nM | – | –
14 | CC(C)C[C@@H](C=O)NC(=O)[C@H](CC(C)C)NC(=O)[C@H](CC(C)C)NC(=O)OCc1ccccc1 [MG-132] (Cbz-Leu-Leu-Leu-aldehyde) | 480 nM | 980 nM | – | – | 2 | –
15 | CC(=O)N[C@@H](CSC(=O)[C@]1([C@@H](O)C(C)C)NC(=O)[C@H](C)[C@@H]1O)C(=O)O [LACTACYSTIN] | 5230 nM | > 100000 nM | – | – | >19 | –
